Experimental data published in ChEMBL document CHEMBL2406939, “Structure, synthesis, and biological activity of a C-20 bisacetylenic alcohol from a marine sponge Callyspongia sp” (J Nat Prod, 2013).
Calls of active or inactive are those of the source. No cut-off for these calls is given here.

Legend:
[1] = Antiproliferative activity against temperature-sensitive rat lymphatic endothelial cells assessed as cell viability at 10 uM after 48 hrs by MTS assay; type: functional; settings: read-out: Activity
Method in brief: (§1)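 TR-LE cells kept on type I collagen-coated dishes in HuMedia-EB2/EG + 10% FBS at permissive 33 °C. Seeded at 8 × 10^3 cells/well in DMEM + 10% FBS on collagen I-coated plates. Allowed 3 h to adhere, then exposed to compounds (final 0.1–100 μM) for 48 h. Viability by MTS assay. Final DMSO ≤0.5% (v/v).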

Endothelial cell = test: Antiproliferative activity against temperature-sensitive rat lymphatic endothelial cells assessed as cell viability at 100 uM after 48 hrs by MTS assay; type: functional, cell-based; method in brief: as §1
HeLa = test: Antiproliferative activity against human HeLa cells after 48 hrs by MTS assay; type: functional, cell-based
Method in brief: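 HeLa cells grown in EMEM + 10% FBS at 37 °C, 5% CO2. Seeded at 3 × 10^3 cells/well in EMEM + 10% FBS, incubated 24 h, then exposed to compounds for 48 h. Viability read by MTS assay. Final DMSO ≤0.5% (v/v). IC50 from viability.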

[2] = Antiproliferative activity against temperature-sensitive rat lymphatic endothelial cells after 48 hrs by MTS assay; settings: Endothelial cell

C#CC(=O)/C=C/CCCCCCCCCC/C=C/C(O)C#C (stereo unspecified)
viability at 10 µM [1]: 78%

C#CC(=O)/C=C/CCCCCC
Activity (Endothelial cell): inactive

C#CC(O)/C=C/CCCCCC (stereo unspecified)
Activity (Endothelial cell): inactive

CC(=O)O[C@H]1C(=O)[C@@]2(C)[C@H]([C@H](OC(=O)c3ccccc3)[C@]3(O)C[C@H](OC(=O)[C@H](O)[C@@H](NC(=O)c4ccccc4)c4ccccc4)C(C)=C1C3(C)C)[C@]1(OC(C)=O)CO[C@@H]1C[C@@H]2O [PACLITAXEL]
IC50 (HeLa): 1.7 nM

CC[C@]1(O)C[C@H]2CN(CCc3c([nH]c4ccccc34)[C@@](C(=O)OC)(c3cc4c(cc3OC)N(C=O)[C@H]3[C@@](O)(C(=O)OC)[C@H](OC(C)=O)[C@]5(CC)C=CCN6CC[C@]43[C@@H]65)C2)C1 [VINCRISTINE]
IC50 (HeLa): 4.3 nM | IC50 [2]: 80 nM
